Source: ChEMBL document CHEMBL1126849, “Synthesis of A-ring fluorinated derivatives of (17 alpha,20E/Z)-[125I]iodovinylestradiols: effect on receptor binding and receptor-mediated target tissue uptake” (J Med Chem, 1993)

Experiments:
Conditions in all cases: in vivo
Rattus norvegicus [1] = experiment: Biodistribution in uterus / blood of immature female rat after 12 hour administration of 3 micro Ci (111 kBq) in the absence of 60 microg estradiol; type: ADME, organism-based
Procedure, shortened: (§1)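 Same in vivo procedure: immature female Long Evans rats (21–24 days), three to five per group, 3 μCi (111 kBq) tracer i.v. via tail vein in 9% ethanol/saline/1% Tween-80, ± 60 μg estradiol co-injected at 1 h. Uterus %ID/g (gamma counting) divided by blood, or by nontarget organ (muscle, spleen, lungs), %ID/g to give ratios.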

Rattus norvegicus [2] = experiment: Biodistribution in uterus / spleen, muscle, lungs of immature female rat after 3 hour administration of 3 micro Ci (111 kBq) in the absence of 60 microg estradiol; type: ADME, organism-based
Procedure, shortened: (§2)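 Immature female Long Evans rats (21–24 days, 45–70 g), 3–5 per group, unanesthetized in retention cages, given 3 μCi (111 kBq) 125I-labeled steroid by lateral tail vein. Vehicle: ethanol diluted with saline containing 1% Tween-80, final ethanol 9%. +E2 group co-injected 60 μg unlabeled estradiol (1 h only). Killed under ether; tissues KCl-washed, weighed, gamma-counted. Output: %ID/g (mean, SE) and uterus to blood or nontarget (muscle, spleen, lungs) ratios.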

Rattus norvegicus [3] = experiment: Biodistribution in spleen of immature female rat after 1 hr administration of 3 micro Ci (111 kBq) in the presence of (+E2); type: ADME, organism-based
Procedure, shortened: (§3)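 Immature female Long Evans rats (21–24 days, 45–70 g), three to five per group, given 125I-labeled steroid (3 μCi, 111 kBq) by lateral tail vein without anesthesia. Vehicle: ethanol diluted in saline with 1% Tween-80, final ethanol 9%, 0.22 μm filtered. +E2 groups received 60 μg unlabeled estradiol co-injected. Killed under ether at set times; tissues KCl-washed, blotted, weighed, gamma counted; %ID/g, mean with SE.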

Rattus norvegicus [4] = experiment: Biodistribution in fat of immature female rat after 5 hour administration of 3 micro Ci (111 kBq) in the absence of 60 microg estradiol; type: ADME, organism-based, Adipose tissue
Procedure, shortened: (§4)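 Immature female Long Evans rats (21–24 days, 45–70 g), unanesthetized in retention cages, given 3 µCi (111 kBq) 125I-labeled steroid i.v. via lateral tail vein. Vehicle was ethanol diluted in saline containing 1% Tween-80, giving 9% ethanol final. The blocking group received 60 µg unlabeled estradiol co-injected. Rats were killed under ether by axillary bleeding, and tissues were KCl-washed and gamma-counted. Data are %ID/g, mean ± SE, n=3–5.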

Rattus norvegicus [5] = experiment: Biodistribution in muscle of immature female rat after 5 hour administration of 3 micro Ci (111 kBq) in the absence of 60 microg estradiol; type: ADME, organism-based, Muscle tissue; procedure, shortened: as §3
Rattus norvegicus [6] = experiment: Biodistribution in thyroid of immature female rat after 1 hr administration of 3 micro Ci (111 kBq) in the absence of 60 microg estradiol; type: ADME, organism-based, Thyroid gland; procedure, shortened: as §3
Rattus norvegicus [7] = experiment: Biodistribution in kidney of immature female rat after 1 hr administration of 3 micro Ci (111 kBq) in the absence of 60 microg estradiol; type: ADME, organism-based; procedure, shortened: as §4
Rattus norvegicus [8] = experiment: Biodistribution in fat of immature female rat after 3 hour administration of 3 micro Ci (111 kBq) in the absence of 60 microg estradiol; type: ADME, organism-based, Adipose tissue; procedure, shortened: as §4
Rattus norvegicus [9] = experiment: Biodistribution in uterus of immature female rat after 3 hour administration of 3 micro Ci (111 kBq) in the absence of 60 microg estradiol; type: ADME, organism-based; procedure, shortened: as §2
Rattus norvegicus [10] = experiment: Biodistribution in liver of immature female rat after 3 hour administration of 3 micro Ci (111 kBq) in the absence of 60 microg estradiol; type: ADME, organism-based; procedure, shortened: as §4
Rattus norvegicus [11] = experiment: Biodistribution in muscle of immature female rat after 1 hr administration of 3 micro Ci (111 kBq) in the presence of (+E2); type: ADME, organism-based, Muscle tissue; procedure, shortened: as §3
Rattus norvegicus [12] = experiment: Biodistribution in uterus / blood of immature female rat after 1 hr administration of 3 micro Ci (111 kBq) in the presence of (+E2); type: ADME, organism-based; procedure, shortened: as §1
Rattus norvegicus [13] = experiment: Biodistribution in muscle of immature female rat after 12 hour administration of 3 micro Ci (111 kBq) in the absence of 60 microg estradiol; type: ADME, organism-based, Muscle tissue; procedure, shortened: as §3
Rattus norvegicus [14] = experiment: Biodistribution in liver of immature female rat after 1 hr administration of 3 micro Ci (111 kBq) in the absence of 60 microg estradiol; type: ADME, organism-based; procedure, shortened: as §4
Rattus norvegicus [15] = experiment: Biodistribution in lungs of immature female rat after 5 hour administration of 3 micro Ci (111 kBq) in the absence of 60 microg estradiol; type: ADME, organism-based, Lung; procedure, shortened: as §3
Rattus norvegicus [16] = experiment: Biodistribution in uterus / spleen, muscle, lungs of immature female rat after 5 hour administration of 3 micro Ci (111 kBq) in the absence of 60 microg estradiol; type: ADME, organism-based; procedure, shortened: as §2
Rattus norvegicus [17] = experiment: Biodistribution in blood of immature female rat after 5 hour administration of 3 micro Ci (111 kBq) in the absence of 60 microg estradiol; type: ADME, organism-based; procedure, shortened: as §4
Rattus norvegicus [18] = experiment: Biodistribution in uterus of immature female rat after 1 hr administration of 3 micro Ci (111 kBq) in the presence of (+E2); type: ADME, organism-based; procedure, shortened: as §2
Rattus norvegicus [19] = experiment: Biodistribution in liver of immature female rat after 1 hr administration of 3 micro Ci (111 kBq) in the presence of (+E2); type: ADME, organism-based; procedure, shortened: as §4
Rattus norvegicus [20] = experiment: Biodistribution in liver of immature female rat after 12 hour administration of 3 micro Ci (111 kBq) in the absence of 60 microg estradiol; type: ADME, organism-based; procedure, shortened: as §4
Rattus norvegicus [21] = experiment: Biodistribution in uterus of immature female rat after 5 hour administration of 3 micro Ci (111 kBq) in the absence of 60 microg estradiol; type: ADME, organism-based; procedure, shortened: as §2
Rattus norvegicus [22] = experiment: Biodistribution in muscle of immature female rat after 3 hour administration of 3 micro Ci (111 kBq) in the absence of 60 microg estradiol; type: ADME, organism-based, Muscle tissue; procedure, shortened: as §3
Rattus norvegicus [23] = experiment: Biodistribution in lungs of immature female rat after 1 hr administration of 3 micro Ci (111 kBq) in the absence of 60 microg estradiol; type: ADME, organism-based, Lung; procedure, shortened: as §4
Rattus norvegicus [24] = experiment: Biodistribution in kidney of immature female rat after 5 hour administration of 3 micro Ci (111 kBq) in the absence of 60 microg estradiol; type: ADME, organism-based; procedure, shortened: as §4
Rattus norvegicus [25] = experiment: Biodistribution in uterus / blood of immature female rat after 3 hour administration of 3 micro Ci (111 kBq) in the absence of 60 microg estradiol; type: ADME, organism-based; procedure, shortened: as §1
Rattus norvegicus [26] = experiment: Biodistribution in fat of immature female rat after 12 hour administration of 3 micro Ci (111 kBq) in the absence of 60 microg estradiol; type: ADME, organism-based, Adipose tissue; procedure, shortened: as §4

Compound	Uterus-to-blood radioactivity ratio (dimensionless) (Rattus norvegicus [1])	Uterus to nontarget tissue (spleen, muscle, lungs) uptake ratio (Rattus norvegicus [2])	ID/g (Rattus norvegicus [3])	ID/g (Rattus norvegicus [4])	ID/g (Rattus norvegicus [5])	ID/g (Rattus norvegicus [6])	ID/g (Rattus norvegicus [7])	ID/g (Rattus norvegicus [8])	ID/g (Rattus norvegicus [9])	ID/g (Rattus norvegicus [10])	ID/g (Rattus norvegicus [11])	uterus/blood %ID/g ratio (Rattus norvegicus [12])	ID/g (Rattus norvegicus [13])	ID/g (Rattus norvegicus [14])	ID/g (Rattus norvegicus [15])	uterus to nontarget tissue ratio (Rattus norvegicus [16])	ID/g (Rattus norvegicus [17])	ID/g (Rattus norvegicus [18])	ID/g (Rattus norvegicus [20])	ID/g (Rattus norvegicus [21])	also measured
C[C@@H]1Cc2c(ccc(O)c2F)[C@H]2CC[C@@]3(C)[C@@H](CC[C@@]3(O)/C=C/I)[C@H]12	17.87%	7.15%	1.29%	4.59%	0.56%	61%	1.41%	4%	5.29%	3.44%	0.97%	2.68%	0.16%	4.36%	0.77%	9.38%	0.39%	1.14%	1.57%	6.44%	ID/g (Rattus norvegicus [19]): 5.84%; ID/g (Rattus norvegicus [22]): 0.43%; ID/g (Rattus norvegicus [23]): 1.47%; ID/g (Rattus norvegicus [24]): 0.89%; uterus to blood %ID/g ratio (unitless) (Rattus norvegicus [25]): 17.28%; ID/g (Rattus norvegicus [26]): 1.67%
C[C@@H]1Cc2cc(O)c(F)cc2[C@H]2CC[C@@]3(C)[C@@H](CC[C@@]3(O)/C=C\I)[C@H]12	18.13%	7.35%	0.56%	2.2%	0.29%	205%	1.11%	1.54%	4.03%	1.81%	0.29%	1.2%	0.19%	2.19%	0.37%	8.94%	0.33%	0.39%	1.69%	3.4%	ID/g (Rattus norvegicus [19]): 1.83%; ID/g (Rattus norvegicus [22]): 0.32%; ID/g (Rattus norvegicus [23]): 0.56%; ID/g (Rattus norvegicus [24]): 0.54%; uterus to blood %ID/g ratio (unitless) (Rattus norvegicus [25]): 14.81%; ID/g (Rattus norvegicus [26]): 0.84%
CO[C@H]1C[C@@]2(C)[C@@H](CC[C@@]2(O)/C=C\I)[C@@H]2CCc3c(ccc(O)c3F)[C@H]21	34.58%	11.77%	1.28%	0.75%	0.4%	551%	1.64%	1.13%	7.48%	1.21%	0.77%	1.3%	0.27%	2%	0.51%	21.03%	0.51%	1.06%	0.83%	10.96%	ID/g (Rattus norvegicus [19]): 2.77%; ID/g (Rattus norvegicus [22]): 0.48%; ID/g (Rattus norvegicus [23]): 0.84%; ID/g (Rattus norvegicus [24]): 1.08%; uterus to blood %ID/g ratio (unitless) (Rattus norvegicus [25]): 13.35%; ID/g (Rattus norvegicus [26]): 0.47%
CO[C@H]1C[C@@]2(C)[C@@H](CC[C@@]2(O)/C=C/I)[C@@H]2CCc3cc(O)c(F)cc3[C@H]21	10.45%	8.2%	1.04%	1.57%	0.45%	224%	1.44%	1.82%	3.23%	3.56%	1.02%	1.6%	0.07%	3.5%	0.51%	8.56%	0.32%	0.81%	1.48%	3.9%	ID/g (Rattus norvegicus [22]): 0.56%; ID/g (Rattus norvegicus [23]): 0.95%; ID/g (Rattus norvegicus [24]): 1.52%; uterus to blood %ID/g ratio (unitless) (Rattus norvegicus [25]): 8.28%; ID/g (Rattus norvegicus [26]): 0.45%
